Results on 5 compounds are retold here after ChEMBL document CHEMBL5126632, “Balancing Affinity, Selectivity, and Cytotoxicity of Hydrazone-Based G-Quadruplex Ligands for Activation of Interferon β Genes in Cancer Cells” (J Med Chem, 2022).

By pKd is commonly meant −log10 of the Kd, conventionally taken in molar units. A word on the ΔTm: it is the change in melting temperature against a reference sample. As usually defined, the pIC50 is −log10 of the IC50, conventionally taken in molar units.

SMILES strings stand for the structures. pEC50, pIC50, pKd: −log10 of the molar value.

Data set [1] addresses Quadruplex DNA. Kind of data set: Binding affinity to c-kit2 G4 quadruplex d(CGGGCGGGCGCTAGGGAGGGT) DNA (unknown origin) assessed as dissociation constant by Microscale thermophoresis analysis. It counts as nucleic-acid assay. A digest of the protocol:
(§1)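 MST with Cy5.5-labelled G4 oligonucleotide held at 20 nM, folded in 5 mM potassium phosphate pH 7.0 with 20 mM KCl plus 0.1% Tween. Ligand in 1:2 serial dilution mixed 1:1 with DNA, 20% DMSO final. Kd taken from binding curves.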
Background: MST reads how a fluorescent partner responds to local heating, with and without ligand.

The subject of data set [2] is Quadruplex DNA. Kind of data set: Stabilization of c-kit2 G4 quadruplex d(CGGGCGGGCGCTAGGGAGGGT) DNA (unknown origin) assessed as thermal stability by measuring difference in melting temperature t1/2 by circular dichroism spectroscopy (reference value: 61.5 +/- 0.5 degC). It counts as nucleic-acid assay. Background: CD spectra are sensitive to the conformation of chiral molecules.

Data set [3] addresses Quadruplex DNA. Kind of data set: Binding affinity to c-kit1 G4 quadruplex d(DNA AGGGAGGGCGCTGGGAGGAGGG) DNA (unknown origin) assessed as dissociation constant by Microscale thermophoresis analysis. It counts as nucleic-acid assay. A digest of the protocol:
as §1

Data set [4] concerns the target Quadruplex DNA. Kind of data set: Binding affinity toc-myc G4 quadruplex d(TTAGGGTTAGGGTTAGGGTTAGGGTT) DNA (unknown origin) assessed as dissociation constant by Microscale thermophoresis analysis. It counts as nucleic-acid assay. The procedure, abridged: as §1
Data set [5] deals with Quadruplex DNA. Kind of data set: Stabilization of F-c-kit1-T quadruplex DNA (unknown origin) by measuring difference in melting temperature t1/2 by FRET assay. It counts as nucleic-acid assay. The procedure, abridged:
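FRET melting of 0.2 μM prefolded FAM/TAMRA-labelled c-kit1 in 5 mM potassium phosphate pH 7.0 with 20 mM KCl, with ligand at 2 molar equiv. Unlabelled hairpin competitor added at 3 or 10 μM (15 or 50 equiv). FAM emission at 520 nm (excitation 492 nm) followed from 15 to 90 °C at 0.2 °C/min. ΔT1/2 versus no ligand. At least duplicate.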

For data set [6], the system named is U2OS. Kind of data set: Induction of DNA damage in human U2OS cells assessed as fold increase in gammaH2AX phosphorylation at […] by measuring fold change at 10 uM incubated for 24 hrs by immunofluorescence microscopy. It counts as functional. The procedure, abridged:
(§2)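 U2OS cells treated 24 h. Fixed with 4% formaldehyde, permeabilized with 0.5% Triton X-100, blocked with 8% BSA, stained with anti-γH2AX (1:500) and Alexa Fluor 594 secondary, DAPI counterstain. Fluorescence microscopy signal quantified as fold over untreated.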

The nature of data set [7]: Genotoxicity in mouse MNMCA1 cells assessed as induction of micronuclei formation at 5 uM incubated for 24 hrs by measuring fold change by DAPI staining based analysis. It counts as toxicity, cell-based. As to conditions: mnmca1, 24 h.
Data set [8] in a line: Stabilization of F-c-kit1-T (unknown origin) assessed as difference in melting temperature t1/2 in presence of d(CGC GAA TTC GCG TIT CGC GAA TTC GCG) DNA hairpin (unknown origin) measured at 1:50 G4 to hairpin DNA ratio by FRET assay. A digest of the protocol: (§3)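 FRET melting of 0.2 μM prefolded FAM/TAMRA dual-labelled c-kit1 G4 in 5 mM K phosphate pH 7.0 with 20 mM KCl. Ligand was added at 2 molar equiv, with unlabelled hairpin competitor at 3 or 10 μM final (15 or 50 equiv relative to G4). FAM emission was read at 520 nm (excitation 492 nm) while heating at 0.2 °C/min over 15–90 °C. ΔT1/2 is relative to no ligand; at least duplicate, averaged.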

The test system of data set [9] is U2OS. Kind of data set: Cytotoxicity against human U2OS cells assessed as cell survival preincubated for 24 hrs with compound further incubated for 48 hrs in drug free medium by MTT assay. It counts as functional, cell-based. The procedure, abridged: (§4)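 Exponentially growing cells seeded and treated 24 h after seeding with increasing concentrations for 24 h. Cells then recovered 48 h in drug-free medium. MTT added for 1 h at 37 °C, formazan dissolved in DMSO, absorbance read at 540 nm. IC50 from linear regression. Means ± SEM of two independent experiments in triplicate.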

Data set [10] can be described thus: Stabilization of F-c-kit1-T (unknown origin) assessed as difference in melting temperature t1/2 in presence of d(CGC GAA TTC GCG TIT CGC GAA TTC GCG) DNA hairpin (unknown origin) measured at 1:15 G4 to hairpin DNA ratio by FRET assay. The procedure, abridged: as §3
The subject of data set [11] is Quadruplex DNA. Kind of data set: Stabilization of human Tel26 G4 quadruplex DNA assessed as thermal stability by measuring difference in melting temperature t1/2 by circular dichroism spectroscopy. It counts as nucleic-acid assay.
The subject of data set [12] is U2OS. Kind of data set: Induction of DNA damage in human U2OS cells assessed as increase in gammaH2AX phosphorylation at S139 incubated for 24 hrs by immunofluorescence microscopy. It counts as functional, cell-based. The following applies: read-out: IC50 (the source's name). The procedure, abridged: as §2
The nature of data set [13]: Cytotoxicity against mouse MNMCA1 cells assessed as cell survival preincubated for 24 hrs with compound further incubated for 48 hrs in drug free medium by MTT assay. It counts as functional, cell-based. A digest of the protocol: as §4
In general terms: Formazan colour is commonly taken as a measure of viable cells.

Data set [14] can be described thus: Stabilization of d(CGC GAA TTC GCG TIT CGC GAA TTC GCG) DNA hairpin (unknown origin) assessed as thermal stability by measuring difference in melting temperature t1/2 by circular dichroism spectroscopy (reference value: 75.4 +/- 0.2 degC). The procedure, abridged: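 CD melting of 15 μM annealed hairpin duplex in 5 mM K phosphate pH 7.0 with 20 mM KCl, with or without ligand at 2 molar equiv added to the folded DNA. The signal was followed at 252 nm from 20 to 100 °C at 1 °C/min, with T1/2 taken from a curve fit. ΔT1/2 is relative to DNA alone; duplicate runs, averaged.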

The subject of data set [15] is Quadruplex DNA. Kind of data set: Stabilization of c-kit1 G4 quadruplex d(DNA AGGGAGGGCGCTGGGAGGAGGG) DNA (unknown origin) assessed as thermal stability by measuring difference in melting temperature t1/2 by circular dichroism spectroscopy (reference value: 54 +/- 0.5 degC). It counts as nucleic-acid assay.
The subject of data set [16] is Quadruplex DNA. Kind of data set: Stabilization of c-myc G4 quadruplex d(TTAGGGTTAGGGTTAGGGTTAGGGTT) DNA (unknown origin) assessed as thermal stability by measuring difference in melting temperature t1/2 by circular dichroism spectroscopy (reference value: 72 +/- 0.5 degC). It counts as nucleic-acid assay.
The nature of data set [17]: Genotoxicity in mouse MNMCA1 cells assessed as induction of micronuclei formation at 1 uM incubated for 24 hrs by measuring fold change by DAPI staining based analysis. It counts as toxicity, cell-based. The following applies: mnmca1, 24 h.
In data set [18] the target is Quadruplex DNA. Kind of data set: Displacement of thiazole orange from c-kit1 G4 quadruplex d(DNA AGGGAGGGCGCTGGGAGGAGGG) DNA (unknown origin) assessed as relative affinity by fluorescent intercalator displacement assay. It counts as nucleic-acid assay. A digest of the protocol: (§5)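 G4 DNA at 0.25 μM with 0.5 μM thiazole orange in 5 mM potassium phosphate pH 7.0 containing 20 mM KCl (LiCl for c-myc), 20 °C. Ligand titrated from 0.5 to 20 molar equiv with 3 min equilibration per addition. Excitation 485 nm, emission 500–650 nm. %displacement = 100 − (F/F0×100); DC50 is the concentration displacing 50% TO. Duplicate titrations.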

Data set [19] addresses Quadruplex DNA. Kind of data set: Displacement of thiazole orange from c-myc G4 quadruplex d(TTAGGGTTAGGGTTAGGGTTAGGGTT) DNA (unknown origin) assessed as relative affinity by fluorescent intercalator displacement assay. It counts as nucleic-acid assay. The procedure, abridged:
as §5

In data set [20] the test system is Quadruplex DNA. Kind of data set: Stabilization of G4 quadruplex DNA in human U2OS cells assessed as BG4 foci formation by measuring fold increase in G4 structure at 10 uM by immunofluorescence microscopy. It counts as cell-based. A digest of the protocol: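 U2OS cells on coverslips treated for […]. Fixed in methanol/acetic acid 3:1, permeabilized with 0.1% Triton X-100, blocked in 2% milk. Stained with 0.5 μg BG4 for 2 h, then anti-FLAG and Alexa Fluor 488 secondary. Signal quantified as fold over untreated.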

Data set [21] concerns the target Quadruplex DNA. Kind of data set: Displacement of thiazole orange from c-kit2 G4 quadruplex d(CGGGCGGGCGCTAGGGAGGGT) DNA (unknown origin) assessed as relative affinity by fluorescent intercalator displacement assay. It counts as nucleic-acid assay. A digest of the protocol:
as §5

A short description of data set [22]: Genotoxicity in mouse MNMCA1 cells assessed as induction of micronuclei formation measured after 24 hrs by DAPI staining based analysis. It counts as toxicity, cell-based. The following applies: mnmca1, 24 h.

Turning to `OCc1c(-c2ccccc2)nc2n1ccc1nc(-c3ccccc3)c(/C=N/NC3=NCCN3)n12`, the pKd at Quadruplex DNA [1] is 5.60; on Quadruplex DNA [3], 5.10; on Quadruplex DNA [4], 4.43. Besides, the ΔTm in the data set with Quadruplex DNA [2] worked out at 14.7 °C; in the data set with Quadruplex DNA [5], 8 °C; in [8], 8.4 °C; in data set [10], 7.8 °C; in the data set with Quadruplex DNA [11], 2 °C; in data set [14], 1.3 °C. The thermal shift (ΔTm) in the data set on Quadruplex DNA [15] worked out at 7.1 °C; in the data set on Quadruplex DNA [16] it was 1.7 °C. For the same compound, the “fold change (FC)” value in the data set on U2OS [6] came out at 1.55; in data set [7], 2.5. The negative logarithm of the IC50 (pIC50) is 4.61 in the data set with U2OS [9] and 4.92 in [13]. For the same compound, the pEC50 in the data set on U2OS [12] is 4.62.
Turning to `N=C(N)N/N=C/c1c(-c2ccccc2)nc2ccn3c(CO)c(-c4ccccc4)nc3n12`, the values for the negative logarithm of the Kd (pKd) on Quadruplex DNA [1], on Quadruplex DNA [3] and on Quadruplex DNA [4] were 5.89, 5.70 and 5.10, respectively. Besides, the thermal shift (ΔTm) in the data set on Quadruplex DNA [2] is 18.6 °C; in the data set with Quadruplex DNA [5], 10 °C; in data set [8] it was 12.1 °C; in data set [10], 11.1 °C; with Quadruplex DNA [11], 1.8 °C; in data set [14], 2.3 °C. The shift in melting temperature (ΔTm) in the data set with Quadruplex DNA [15] was found to be 9.7 °C; with Quadruplex DNA [16] it was 2.8 °C. Besides, the “fold change (FC)” value was 2.32 in the data set with U2OS [6] and 2.5 in [7]. Also, the pIC50 was 4.84 in the data set on U2OS [9] and 4.45 in data set [13]. Moreover, in the data set with U2OS [12], the pEC50 was 4.85.
As to `N=C(N)N/N=C/c1c(-c2ccccc2)nc2ccn3c(C=O)c(-c4ccccc4)nc3n12`, the pKd on Quadruplex DNA [1] is 6.43; at Quadruplex DNA [3] it was 6.52; on Quadruplex DNA [4], 5.15. The shift in melting temperature (ΔTm) with Quadruplex DNA [2] turned out to be 24.2 °C; with Quadruplex DNA [5] it was 22 °C; in [8], 22.2 °C; in data set [10], 21.6 °C; in the data set with Quadruplex DNA [11] it was 4.3 °C; in data set [14] it was 1.7 °C. Moreover, the shift in melting temperature (ΔTm) in the data set with Quadruplex DNA [15] was determined as 11.2 °C; in the data set with Quadruplex DNA [16], 5.8 °C. Also, the “fold change (FC)” value with U2OS [6] was found to be 2.32; in [17] it was 2.5. For the same compound, the pIC50 in the data set on U2OS [9] is 5.59; in [13] it was 5.72. Also, in the data set with U2OS [12], the pEC50 was 5.62.
With `Clc1ccc(-c2nc3ccn4c(/C=N/NC5=NCCN5)c(-c5ccccc5)nc4n3c2/C=N/NC2=NCCN2)cc1`, the results for the pKd on Quadruplex DNA [1], at Quadruplex DNA [3] and on Quadruplex DNA [4] were 6.31, 6.42 and 5.52, respectively. Moreover, the ΔTm came to 22 °C in the data set on Quadruplex DNA [2]; 24.6 °C with Quadruplex DNA [5]; 19.6 °C in data set [8]; 21.4 °C in data set [10]; 6.3 °C in the data set on Quadruplex DNA [11]; 1.2 °C in data set [14]. The ΔTm in the data set on Quadruplex DNA [15] was found to be 15.5 °C; with Quadruplex DNA [16] it was 7.4 °C. The “fold change (FC)” value in the data set with U2OS [6] was 1.37; in the data set on Quadruplex DNA [20], 0.77; in [22], 0.4. Also, the pIC50 was 5.57 at Quadruplex DNA [18]; 5.74 at Quadruplex DNA [19]; 4.69 in the data set on U2OS [9]; 4.63 in data set [13]; 5.77 on Quadruplex DNA [21]. The pEC50 in the data set with U2OS [12] was 4.70.
Regarding `O=Cc1c(-c2ccccc2)nc2n1ccc1nc(-c3ccccc3)c(/C=N/NC3=NCCN3)n12`, the results for the “fold change (FC)” value (in the data set with U2OS [6]; in [17]) were 1.55 and 2.5, respectively. The negative logarithm of the IC50 (pIC50) in the data set on U2OS [9] is 5.40; in data set [13] it was 5.64. Besides, the pEC50 with U2OS [12] is 5.40.
